# In PMC2756064 (Journal of medicinal chemistry, 2009):
# Square brackets hold non-standard residues; d marks the D form. Peptide text beside a SMILES is read from it. * marks the point of attachment. Hmp(2R,3S) = CC[C@H](C)[C@@H](O)C(=O)O; Sta = CC(C)C[C@H](N)[C@@H](O)CC(=O)O; NMe2Val = CC(C)[C@@H](C(=O)*)N(C)C; dNMeF = CN[C@H](Cc1ccccc1)C(=O)O; NMeQ = CN[C@@H](CCC(N)=O)C(=O)O; dHiv = CC(C)[C@@H](O)C(=O)O; Hiv = CC(C)[C@H](O)C(=O)O; Isovaleryl = CC(C)CC(=O)*
# Tests used:
# TACE = TACE (Homo sapiens, UniProt P78536); assay: Protease inhibition screen and IC50 assay, TACE; type: biochemical; conditions: 10 μM, panel of 59 proteases
# Chain of TACE (P78536 215-824): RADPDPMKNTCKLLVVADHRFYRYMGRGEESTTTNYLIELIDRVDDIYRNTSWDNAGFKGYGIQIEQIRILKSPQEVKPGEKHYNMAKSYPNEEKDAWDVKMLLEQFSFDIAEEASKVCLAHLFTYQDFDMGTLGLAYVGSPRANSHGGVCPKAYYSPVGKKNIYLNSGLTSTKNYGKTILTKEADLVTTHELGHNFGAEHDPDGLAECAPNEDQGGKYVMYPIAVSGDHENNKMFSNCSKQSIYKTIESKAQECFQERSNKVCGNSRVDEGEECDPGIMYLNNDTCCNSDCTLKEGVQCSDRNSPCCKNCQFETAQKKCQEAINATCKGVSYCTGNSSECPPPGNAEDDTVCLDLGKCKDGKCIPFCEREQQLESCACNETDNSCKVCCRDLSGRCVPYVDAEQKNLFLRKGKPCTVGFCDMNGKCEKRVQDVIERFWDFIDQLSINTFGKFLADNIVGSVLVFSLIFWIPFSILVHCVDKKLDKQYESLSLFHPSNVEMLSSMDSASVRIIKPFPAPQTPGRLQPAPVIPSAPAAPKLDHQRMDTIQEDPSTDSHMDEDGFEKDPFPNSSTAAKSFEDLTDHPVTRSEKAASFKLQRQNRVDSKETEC
# [1] = test system: monocyte derived dendritic cells and CD4+ T cells (autologous); assay: Autologous mixed lymphocyte reaction; type: cell-based, human; conditions: autologous MLR
# ADAM9 = molecular target: T1, ADAM9 (Homo sapiens, UniProt Q13443); assay: Protease inhibition screen and IC50 assay, ADAM9; type: biochemical; conditions: 10 μM, panel of 59 proteases
# T1 sequence (Q13443 29-819): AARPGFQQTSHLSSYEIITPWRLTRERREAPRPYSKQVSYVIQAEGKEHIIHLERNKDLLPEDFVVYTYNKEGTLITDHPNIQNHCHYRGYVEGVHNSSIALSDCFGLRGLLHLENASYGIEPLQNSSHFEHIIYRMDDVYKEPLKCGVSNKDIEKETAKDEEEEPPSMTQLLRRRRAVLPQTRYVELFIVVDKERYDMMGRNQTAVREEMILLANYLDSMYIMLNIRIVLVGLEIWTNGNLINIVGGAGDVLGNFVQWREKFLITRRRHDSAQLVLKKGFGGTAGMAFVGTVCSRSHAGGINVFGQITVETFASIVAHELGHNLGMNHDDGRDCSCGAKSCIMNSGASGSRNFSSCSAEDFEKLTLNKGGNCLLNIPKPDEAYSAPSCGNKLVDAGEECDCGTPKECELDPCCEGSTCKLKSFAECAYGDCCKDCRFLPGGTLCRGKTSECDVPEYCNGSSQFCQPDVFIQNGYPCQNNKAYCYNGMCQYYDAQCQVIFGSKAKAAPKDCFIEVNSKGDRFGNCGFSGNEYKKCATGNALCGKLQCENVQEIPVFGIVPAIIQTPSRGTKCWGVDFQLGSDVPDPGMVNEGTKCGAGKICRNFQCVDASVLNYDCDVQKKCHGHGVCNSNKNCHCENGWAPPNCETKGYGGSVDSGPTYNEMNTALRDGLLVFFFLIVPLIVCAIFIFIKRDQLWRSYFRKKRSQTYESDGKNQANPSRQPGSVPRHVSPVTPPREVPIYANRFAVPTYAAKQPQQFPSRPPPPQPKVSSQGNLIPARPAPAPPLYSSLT
# ADAM10 = molecular target: T2, ADAM10 (Homo sapiens, UniProt O14672); assay: Protease inhibition screen and IC50 assay, ADAM10; type: biochemical; conditions: 10 μM, panel of 59 proteases
# T2 sequence (O14672 214-748): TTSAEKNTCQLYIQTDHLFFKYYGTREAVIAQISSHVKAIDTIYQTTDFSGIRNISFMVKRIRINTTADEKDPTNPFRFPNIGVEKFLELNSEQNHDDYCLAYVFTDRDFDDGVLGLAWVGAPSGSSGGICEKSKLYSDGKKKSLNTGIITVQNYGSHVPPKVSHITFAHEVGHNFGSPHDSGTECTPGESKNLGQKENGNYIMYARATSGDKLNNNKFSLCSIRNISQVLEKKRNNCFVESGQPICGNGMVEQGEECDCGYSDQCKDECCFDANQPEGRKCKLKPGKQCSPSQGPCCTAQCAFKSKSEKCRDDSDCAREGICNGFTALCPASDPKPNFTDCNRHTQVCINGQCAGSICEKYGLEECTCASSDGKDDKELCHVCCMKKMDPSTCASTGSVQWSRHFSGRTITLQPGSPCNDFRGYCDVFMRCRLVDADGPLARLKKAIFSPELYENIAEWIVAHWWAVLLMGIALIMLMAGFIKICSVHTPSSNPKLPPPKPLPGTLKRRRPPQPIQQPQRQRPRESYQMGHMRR
# [2] = test system: monocyte derived dendritic cells and CD4+ T cells (allogeneic); assay: Allogeneic mixed lymphocyte reaction; type: cell-based, human; conditions: allogeneic MLR
# [3] = test system: MCF7 cell lysate (cellular cathepsins D and E); assay: Inhibition of cellular cathepsins in MCF7 cell lysate; type: biochemical
# [4] = test system: human peripheral blood mononuclear cells (CD3+ T cells); assay: T cell proliferation in PBMCs in response to exogenous antigen; type: cell-based
# Outline: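 Human PBMCs were isolated from buffy coats by Ficoll-Hypaque density gradient centrifugation, washed in PBS, and checked for viability by trypan blue. They were cultured in RPMI 1640 with 2 mM L-glutamine, penicillin/streptomycin and 10% FBS, with test compound at various concentrations. Cells were antibody-stained for 30 min at 4 °C, then permeabilised for intracellular staining and fixed in 2% paraformaldehyde. Lymphocytes were gated by forward/side scatter, with 50,000 cells per sample and isotype controls.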
# [5] = Solubility in DMSO for dilution series; type: physicochemical
# Cathepsin E = molecular target: T3, Cathepsin E (Homo sapiens, UniProt P14091); assay: Protease inhibition screen and IC50 assay, cathepsin E; type: biochemical; conditions: result in words
# T3 sequence (P14091 54-396): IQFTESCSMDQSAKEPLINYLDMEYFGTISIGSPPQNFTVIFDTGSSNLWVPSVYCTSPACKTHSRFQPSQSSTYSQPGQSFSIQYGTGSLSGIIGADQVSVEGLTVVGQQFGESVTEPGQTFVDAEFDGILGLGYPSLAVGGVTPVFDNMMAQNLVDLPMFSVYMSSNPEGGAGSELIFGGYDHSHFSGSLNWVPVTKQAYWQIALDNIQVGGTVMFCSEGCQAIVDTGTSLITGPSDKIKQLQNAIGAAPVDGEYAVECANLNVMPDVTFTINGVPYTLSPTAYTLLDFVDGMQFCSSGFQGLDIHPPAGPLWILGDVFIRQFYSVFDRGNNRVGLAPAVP
structure (smiles),measurement,setting,value
"COC(=O)[C@@H]1CCCN1C(=O)[C@@H](Cc1ccccc1)N(C)C(=O)[C@H](C)NC(=O)[C@@H](NC(=O)C[C@H](O)[C@H](CC(C)C)NC(=O)[C@H](CC(N)=O)NC(=O)[C@H](CC(C)C)NC(=O)[C@H](OC(=O)[C@@H](OC(=O)[C@H](C(C)C)N(C)C)C(C)C)C(C)C)[C@@H](C)O [Compound 1, grassystatin A] (NMe2Val-[Hiv][dHiv]LN[Sta]TA[dNMeF]P-OMe)",inhibitory activity in protease screen,TACE,compromised activities
same,interferon-γ (IFN-γ) in response to antigen presentation,[1],inhibit upregulation
same,interleukin-17 (IL-17) in response to antigen presentation,[1],inhibit upregulation
same,T cell proliferation,"[1]; TTc + PMA, 5 days",reduce T cell proliferation in a dose dependent manner
same,inhibitory activity in protease screen,ADAM9,compromised activities
same,inhibitory activity in protease screen,ADAM10,compromised activities
same,IFN-γ production,[2],significant downregulation
same,IL-17 production,[2],significant downregulation
same,decrease in potency compared to purified cathepsin E,[3]; MCF7 lysate,564 fold
same,difference in IC50 compared to pepstatin A,[3]; MCF7 lysate,100 fold
same,IC50,"[3]; read-out: apparent IC50, MCF7 lysate treated directly",~500 nM
same,T cell proliferation in response to exogenous antigen (TTc),"[4]; 10 μM, CD3+ lymphocytes",significantly reduce
same,T cell viability,"[4]; same experiment, data not shown",unaffected
"CC[C@H](C)[C@H](NC(=O)C[C@H](O)[C@H](CC(C)C)NC(=O)[C@H](CCC(N)=O)N(C)C(=O)[C@H](CC(C)C)NC(=O)[C@H](O)[C@@H](C)CC)C(=O)NCC(=O)N(C)[C@H](Cc1ccccc1)C(=O)N1CCC[C@H]1C(=O)OC [Compound 3, grassystatin C] ({Hmp(2R,3S)}-L[NMeQ][Sta]IG[dNMeF]P-OMe)",solubility in DMSO,[5],insoluble in DMSO
"CC(C)CC(=O)N[C@H](C(=O)N[C@H](C(=O)N[C@@H](CC(C)C)[C@@H](O)CC(=O)N[C@@H](C)C(=O)N[C@@H](CC(C)C)[C@@H](O)CC(=O)O)C(C)C)C(C)C [Pepstatin A, pepstatin A] (Isovaleryl-VV[Sta]A[Sta]-OH)",discrimination between cathepsins D and E,Cathepsin E,did not discriminate
